Experiments:
Liver microsome [1] = experiment: Drug metabolism in pooled human liver microsomes assessed as compound formation at 10 uM incubated for 60 mins in presence of NADPH by uHPLC-MS/MS method; type: ADME; conditions: 1 h
Outline: (§1)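 Metabolite identification in human liver microsome incubations with 10 μM substrate. Products were assigned by m/z (monooxygenated, dihydroxylated, N-dealkylated), uHPLC retention time and MS/MS fragment ions. Parallel incubations in isotopic water located the inserted oxygen from +2 shifts in fragment masses.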

[2] = Retention time of the compound by uHPLC-MS/MS method; type: physicochemical; outline: as §1
Cytochrome P450 1A2 [3] = molecular target: T1, Cytochrome P450 1A2 (Homo sapiens, UniProt P05177); experiment: Drug metabolism assessed as CYP1A2 (unknown origin)-mediated compound formation at 10 uM incubated for 60 mins in presence of NADPH by uHPLC-MS/MS method; type: ADME; conditions: 1 h
T1 sequence (P05177 whole entry): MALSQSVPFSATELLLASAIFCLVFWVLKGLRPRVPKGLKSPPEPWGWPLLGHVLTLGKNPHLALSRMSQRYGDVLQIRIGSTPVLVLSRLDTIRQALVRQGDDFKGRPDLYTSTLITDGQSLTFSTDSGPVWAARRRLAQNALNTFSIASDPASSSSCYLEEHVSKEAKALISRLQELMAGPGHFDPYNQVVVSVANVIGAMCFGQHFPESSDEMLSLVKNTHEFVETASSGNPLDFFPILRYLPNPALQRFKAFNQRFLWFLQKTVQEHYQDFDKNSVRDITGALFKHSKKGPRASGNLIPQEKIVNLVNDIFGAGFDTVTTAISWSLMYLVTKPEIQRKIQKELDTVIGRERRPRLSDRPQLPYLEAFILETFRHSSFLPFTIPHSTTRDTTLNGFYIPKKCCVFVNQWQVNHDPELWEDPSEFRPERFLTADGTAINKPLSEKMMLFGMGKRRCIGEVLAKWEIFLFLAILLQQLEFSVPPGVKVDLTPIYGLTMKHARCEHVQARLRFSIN
Outline: (§2)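 Individual cDNA-expressed human P450s (CYP2B6 in insect microsomes) were incubated separately with each analogue at 10 μM. The enzyme panel covers the major drug-metabolizing P450s. Products were monitored as the metabolites first found in human liver microsome incubations, identified by m/z and retention time.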

Cytochrome P450 3A5 [4] = molecular target: T2, Cytochrome P450 3A5 (Homo sapiens, UniProt P20815); experiment: Drug metabolism assessed as CYP3A5 (unknown origin)-mediated compound formation at 10 uM incubated for 60 mins in presence of NADPH by uHPLC-MS/MS method; type: ADME; conditions: 1 h; outline: as §2
Target sequence in this assay (P20815 whole entry): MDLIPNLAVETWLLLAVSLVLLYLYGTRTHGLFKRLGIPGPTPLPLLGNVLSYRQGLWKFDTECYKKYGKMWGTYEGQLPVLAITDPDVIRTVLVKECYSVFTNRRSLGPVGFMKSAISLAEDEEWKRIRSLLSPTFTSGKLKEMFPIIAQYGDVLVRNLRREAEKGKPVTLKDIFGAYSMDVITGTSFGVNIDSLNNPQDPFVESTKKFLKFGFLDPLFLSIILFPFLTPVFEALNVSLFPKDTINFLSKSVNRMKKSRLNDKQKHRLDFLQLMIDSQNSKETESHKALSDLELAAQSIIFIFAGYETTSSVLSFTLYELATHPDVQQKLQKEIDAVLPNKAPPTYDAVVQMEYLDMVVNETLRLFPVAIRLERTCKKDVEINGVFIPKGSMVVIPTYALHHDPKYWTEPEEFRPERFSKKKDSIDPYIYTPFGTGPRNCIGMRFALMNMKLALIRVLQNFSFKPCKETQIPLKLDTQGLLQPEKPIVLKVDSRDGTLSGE

Cytochrome P450 2B6 [5] = molecular target: T3, Cytochrome P450 2B6 (Homo sapiens, UniProt P20813); experiment: Drug metabolism assessed as CYP2B6 (unknown origin)-mediated compound formation at 10 uM incubated for 60 mins in presence of NADPH by uHPLC-MS/MS method; type: ADME; conditions: 1 h; outline: as §2
T3 sequence (P20813 whole entry): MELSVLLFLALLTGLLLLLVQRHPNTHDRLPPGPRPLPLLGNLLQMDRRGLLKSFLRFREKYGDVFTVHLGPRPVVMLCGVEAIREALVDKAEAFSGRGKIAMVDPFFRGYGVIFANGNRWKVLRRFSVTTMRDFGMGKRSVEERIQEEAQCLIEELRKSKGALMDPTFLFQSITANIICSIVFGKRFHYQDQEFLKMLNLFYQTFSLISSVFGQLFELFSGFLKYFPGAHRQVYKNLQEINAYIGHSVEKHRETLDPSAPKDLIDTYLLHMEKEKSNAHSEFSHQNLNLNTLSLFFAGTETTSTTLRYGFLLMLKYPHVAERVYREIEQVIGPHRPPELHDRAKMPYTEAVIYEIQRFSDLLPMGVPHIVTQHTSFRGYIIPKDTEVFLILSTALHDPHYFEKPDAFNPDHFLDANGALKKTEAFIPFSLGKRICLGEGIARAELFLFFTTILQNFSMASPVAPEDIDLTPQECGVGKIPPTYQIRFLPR

Liver microsome [6] = experiment: Drug metabolism in pooled human liver microsomes assessed as compound formation at 10 uM incubated for 60 mins in presence of NADPH and using isotopic water by uHPLC-MS/MS method; type: ADME; conditions: 1 h; outline: as §1
Liver microsome [7] = experiment: Drug metabolism in pooled human liver microsomes assessed as mono-oxygenated metabolite formation at 10 uM incubated for 60 mins in presence of NADPH by uHPLC-MS/MS method; type: ADME; conditions: 1 h; outline: as §1
Cytochrome P450 2B6 [8] = molecular target: T3, Cytochrome P450 2B6; experiment: Drug metabolism assessed as CYP2B6 (unknown origin)-mediated metabolite formation at 10 uM incubated for 60 mins in presence of NADPH by uHPLC-MS/MS method; type: ADME; conditions: 1 h; outline: as §2
Cytochrome P450 2B6 [9] = molecular target: T3, Cytochrome P450 2B6; experiment: Activity of CYP2B6 (unknown origin) assessed as maximum depletion rate constant pre-incubated for 5 mins in presence of NADPH by uHPLC-MS/MS based substrate depletion kinetics assay; type: ADME
Outline: (§3)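 cDNA-expressed CYP2B6 in insect microsomes. Parent loss was followed over time by substrate depletion, chosen because several metabolites form. Km and maximum depletion rate constant (kdep max, min–1) were derived from depletion kinetics, and Vmax was expressed as pmol/min/pmol P450.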

CYP2B6 [10] = molecular target: T4, CYP2B6 (Homo sapiens, UniProt P20813); experiment: Inhibition of CYP2B6 (unknown origin) assessed as reduction in hydroxybupropion formation by measuring remaining enzyme activity at 10 uM incubated for 10 mins by uHPLC-MS/MS method; type: ADME; conditions: probe bupropion (hydroxybupropion formation), read-out: Activity
T4 sequence (P20813 whole entry): T3 sequence (P20813 whole entry)
Outline: (§4)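 CYP2B6 insect microsomes were coincubated with the probe substrate bupropion plus test compound at 10 μM. Hydroxybupropion formation was measured and compared with a vehicle control.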

CYP2B6 [11] = molecular target: T4, CYP2B6; experiment: Activity of CYP2B6 (unknown origin) pre-incubated for 5 mins in presence of NADPH by uHPLC-MS/MS based substrate depletion kinetics assay; type: ADME; conditions: CYP2B6 enzyme (unknown origin); outline: as §3
Cytochrome P450 3A5 [12] = molecular target: T2, Cytochrome P450 3A5; experiment: Drug metabolism assessed as CYP3A5 (unknown origin)-mediated metabolite formation at 10 uM incubated for 60 mins in presence of NADPH by uHPLC-MS/MS method; conditions: 1 h
Target sequence in this assay (P20815 whole entry, looked up): as the sequence (P20815 whole entry) above

Cytochrome P450 2B6 [13] = molecular target: T3, Cytochrome P450 2B6; experiment: Activity of CYP2B6 (unknown origin) assessed per pmol protein pre-incubated for 5 mins in presence of NADPH by uHPLC-MS/MS based substrate depletion kinetics assay; type: ADME; outline: as §3
Cytochrome P450 1A2 [14] = molecular target: T1, Cytochrome P450 1A2; experiment: Drug metabolism assessed as CYP1A2 (unknown origin)-mediated metabolite formation at 10 uM incubated for 60 mins in presence of NADPH by uHPLC-MS/MS method; type: ADME; conditions: 1 h; outline: as §2
Liver microsome [15] = experiment: Drug metabolism in pooled human liver microsomes assessed as metabolite formation at 10 uM incubated for 60 mins in presence of NADPH by uHPLC-MS/MS method; type: ADME; conditions: 1 h; outline: as §1
Cytochrome P450 2B6 [16] = molecular target: T3, Cytochrome P450 2B6; experiment: (§5) Inhibition of CYP2B6 (unknown origin) assessed as reduction in hydroxybupropion formation at 10 uM incubated for 10 mins by uHPLC-MS/MS method; type: ADME; conditions: 10 min, 10 µM; outline: as §4
CYP2B6 [17] = molecular target: T4, CYP2B6; experiment: as §5; type: ADME; conditions: CYP2B6 enzyme (unknown origin), probe bupropion (hydroxybupropion formation); outline: as §4

SMILES: CC(O)CC#CC1(C(F)(F)F)OC(=O)Nc2ccc(Cl)cc21 (stereo unspecified)
- Drug metabolism (Liver microsome [1]): metabolite_detected
- Retention_time [2]: 5.11 min

SMILES: CCC(O)C#CC1(C(F)(F)F)OC(=O)Nc2ccc(Cl)cc21 (stereo unspecified)
- Drug metabolism (Liver microsome [1]): metabolite_detected
- Retention_time [2]: 5.6 min

SMILES: CCCC#CC1(C(F)(F)F)OC(=O)Nc2c(O)cc(Cl)cc21 (stereo unspecified)
- Drug metabolism (Cytochrome P450 1A2 [3]): metabolite_detected
- Drug metabolism (Liver microsome [1]): metabolite_detected
- Drug metabolism (Cytochrome P450 3A5 [4]): metabolite_detected
- Retention_time [2]: 6.98 min
- Drug metabolism (Cytochrome P450 2B6 [5]): metabolite_detected

SMILES: OC1(C#C[C@]2(C(F)(F)F)OCNc3ccc(Cl)cc32)CC1
- Drug metabolism (Liver microsome [1]): metabolite_detected
- Retention_time [2]: 5 min
- Drug metabolism (Liver microsome [6]): metabolite_detected

SMILES: CCCC#CC1(C(F)(F)F)OC(=O)Nc2ccc(Cl)cc21 (racemic)
- Drug metabolism (Liver microsome [7]): metabolite_detected
- Drug metabolism (Cytochrome P450 2B6 [8]): metabolite_detected
- K (Cytochrome P450 2B6 [9]): 0.0088 min⁻¹
- activity at 10 min, 10 µM (CYP2B6 [10]): 27%
- Km (CYP2B6 [11]): 1.1 µM
- Drug metabolism (Cytochrome P450 3A5 [12]): metabolite_detected
- Vmax (Cytochrome P450 2B6 [13]): 0.97 pmol/min
- Drug metabolism (Cytochrome P450 1A2 [14]): metabolite_detected

SMILES: COc1ccc(C(=O)Nc2ccc(Cl)cc2C(O)(C#CC2CC2)C(F)(F)F)cc1 (racemic)
- Drug metabolism (Liver microsome [15]): metabolite_detected
- inhibition (INH) (Cytochrome P450 2B6 [16]): Not Active

SMILES: O=C1Nc2ccc(Cl)cc2[C@@](C#CC2CC2)(C(F)(F)F)O1 [EFAVIRENZ]
- K (Cytochrome P450 2B6 [9]): 0.023 min⁻¹
- Km (CYP2B6 [11]): 0.45 µM
- Vmax (Cytochrome P450 2B6 [13]): 1 pmol/min
- inhibition at 10 min, 10 µM (CYP2B6 [17]): 93%

Source: ChEMBL document CHEMBL3351404, “Structure-Activity Studies Reveal the Oxazinone Ring Is a Determinant of Cytochrome P450 2B6 Activity Toward Efavirenz” (ACS Med Chem Lett, 2014)
